The record followed here is ChEMBL document CHEMBL1141756, “3-Nitropropionic acid (3-NPA), a potent antimycobacterial agent from endophytic fungi: is 3-NPA in some plants produced by endophytes?” (J Nat Prod, 2005).

In experiment [1] the test system is Vero. As to the kind of experiment: Cytotoxicity against african green monkey Vero cells at 419.8 uM. It counts as functional, cell-based. The settings on record: Chlorocebus sabaeus. The method in brief:
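Vero cells tested at 419.8 µM using the Skehan colorimetric cytotoxicity method; ellipticine reference.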

Experiment [2] deals with KB. Briefly: Cytotoxicity against human KB cells at 167.9 uM. Format: functional, cell-based. The method in brief: (§1)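 BC, KB and NCI-H187 cells tested at 167.9 µM using the Skehan colorimetric cytotoxicity method; ellipticine reference.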
Experiment [3] has as its system Mycobacterium tuberculosis. Briefly: Antimycobacterial activity against Mycobacterium tuberculosis H37Ra by microplate alamar blue assay. It counts as functional. In a few lines: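 MABA against M. tuberculosis H37Ra grown in Middlebrook 7H9 broth; MIC read. Isoniazid and kanamycin sulfate run as reference drugs in the same experiment as samples.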
The next experiment relates to BC. As to the kind of experiment: Cytotoxicity against human BC cells at 167.9 uM. It counts as functional, cell-based. In a few lines:
as §1

The test system of experiment [4] is NCI-H187. Briefly: Cytotoxicity against human NCI-H187 cells at 167.9 uM. Format: functional, cell-based. The method in brief:
as §1

Experiment [5] is described as follows: Cytotoxicity against human BC cells. Format: functional, cell-based. In a few lines:
(§2)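 Colorimetric cytotoxicity method (Skehan) on Vero, KB, NCI-H187 (small-cell lung cancer) and BC (breast cancer) cells; IC50 derived; ellipticine as reference compound.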

In experiment [6] the test system is NCI-H187. Briefly: Cytotoxicity against human NCI-H187 cells. It counts as functional, cell-based. The method in brief:
as §2

Experiment [7] deals with KB. As to the kind of experiment: Cytotoxicity against human KB cells. It counts as functional, cell-based. The method in brief:
as §2

The test system of experiment [8] is Vero. Briefly: Cytotoxicity against african green monkey Vero cells. It counts as functional, cell-based. The settings on record: Chlorocebus sabaeus. The method in brief:
as §2

Values after ≈ are worked out from the molar mass of the structure shown. Structures can show the parent of a compound that is named as a salt. Active and inactive are the calls of the source.

As usually defined, the MIC is the smallest concentration in the dilution series that meets the test's criterion for growth inhibition. The term IC50 denotes the concentration needed to halve the response being measured.

In the case of `O=C(O)CC[N+](=O)[O-]`, the result in the experiment on Vero [1], in the experiment with KB [2], with BC and in the experiment on NCI-H187 [4] was inactive. Also, in experiment [3], the MIC was 3.3 µM (≈ 0.393 µg/mL).
On to `Cc1c2ccncc2c(C)c2c1[nH]c1ccccc12` [ELLIPTECINE], for which the IC50 (in [5]; in the experiment with NCI-H187 [6]; with KB [7]; in the experiment with Vero [8]) was 800 nM throughout.
`NNC(=O)c1ccncc1` [ISONIAZID] registered an MIC in experiment [3] of 0.29 µM (≈ 0.0398 µg/mL).
The same measure, in the same setting: with `NC[C@H]1O[C@H](O[C@H]2[C@H](O)[C@@H](O[C@H]3O[C@H](CO)[C@@H](O)[C@H](N)[C@H]3O)[C@H](N)C[C@@H]2N)[C@H](O)[C@@H](O)[C@@H]1O` [KANAMYCIN SULFATE] the figure was 3.4 µM.
